Experiments:
Bone [1] = assay: Biodistribution in 9L cells bearing Fischer 344 rat bone at 15 to 30 uCi, iv after 30 mins; format: ADME, organism-based, Bone element; settings: in vivo, 0.5 h
Summary of the method: (§1)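 Male Fischer 344 rats (125–175 g) bearing intracranial 9L gliosarcoma implants; radioiodinated tracer (123I for S, 131I for R) purified in saline, given intravenously. Tissues harvested at 30, 60 or 120 min, radioactivity expressed as %ID/g (thyroid per organ). Groups: S study 5 rats per time; R study 5 at 30 min, 4 at 60 and 120 min.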

Brain [2] = assay: Biodistribution in 9L cells bearing Fischer 344 rat brain at 15 to 30 uCi, iv after 60 mins; format: ADME, organism-based; settings: in vivo, 1 h; summary of the method: as §1
Kidney [3] = assay: Biodistribution in 9L cells bearing Fischer 344 rat kidney at 15 to 30 uCi, iv after 30 mins; format: ADME, organism-based; settings: in vivo, 0.5 h; summary of the method: as §1
Brain [4] = assay: Biodistribution in 9L cells bearing Fischer 344 rat brain at 15 to 30 uCi, iv after 30 mins; format: ADME, organism-based; settings: in vivo, 0.5 h; summary of the method: as §1
Heart [5] = assay: Biodistribution in 9L cells bearing Fischer 344 rat heart at 15 to 30 uCi, iv after 30 mins; format: ADME, organism-based; settings: in vivo, 0.5 h; summary of the method: as §1
Muscle tissue [6] = assay: Biodistribution in 9L cells bearing Fischer 344 rat muscle at 15 to 30 uCi, iv after 120 mins; format: ADME, organism-based; settings: in vivo, 2 h; summary of the method: as §1
Testes [7] = assay: Biodistribution in 9L cells bearing Fischer 344 rat testes at 15 to 30 uCi, iv after 60 mins; format: ADME, organism-based, Testis; settings: in vivo, 1 h; summary of the method: as §1
Pancreas [8] = assay: Biodistribution in 9L cells bearing Fischer 344 rat pancreas at 15 to 30 uCi, iv after 60 mins; format: ADME, organism-based; settings: in vivo, 1 h; summary of the method: as §1
Liver [9] = assay: Biodistribution in 9L cells bearing Fischer 344 rat liver at 15 to 30 uCi, iv after 30 mins; format: ADME, organism-based; settings: in vivo, 0.5 h; summary of the method: as §1
Spleen [10] = assay: Biodistribution in 9L cells bearing Fischer 344 rat spleen at 15 to 30 uCi, iv after 120 mins; format: ADME, organism-based; settings: in vivo, 2 h; summary of the method: as §1
Lung [11] = assay: Biodistribution in 9L cells bearing Fischer 344 rat lung at 15 to 30 uCi, iv after 60 mins; format: ADME, organism-based; settings: in vivo, 1 h; summary of the method: as §1
Pancreas [12] = assay: Biodistribution in 9L cells bearing Fischer 344 rat pancreas at 15 to 30 uCi, iv after 120 mins; format: ADME, organism-based; settings: in vivo, 2 h; summary of the method: as §1
Rattus norvegicus [13] = assay: Biodistribution in 9L cells bearing Fischer 344 rat tumor at 15 to 30 uCi, iv after 30 mins; format: ADME, organism-based, Neoplasm; settings: in vivo, 0.5 h; summary of the method: as §1
Spleen [14] = assay: Biodistribution in 9L cells bearing Fischer 344 rat spleen at 15 to 30 uCi, iv after 60 mins; format: ADME, organism-based; settings: in vivo, 1 h; summary of the method: as §1
Spleen [15] = assay: Biodistribution in 9L cells bearing Fischer 344 rat spleen at 15 to 30 uCi, iv after 30 mins; format: ADME, organism-based; settings: in vivo, 0.5 h; summary of the method: as §1
Muscle tissue [16] = assay: Biodistribution in 9L cells bearing Fischer 344 rat muscle at 15 to 30 uCi, iv after 60 mins; format: ADME, organism-based; settings: in vivo, 1 h; summary of the method: as §1
Nucleic Acid [17] = assay: Ratio of drug level in tumor to brain in 9L cells bearing Fischer 344 rat at 15 to 30 uCi, iv after 120 mins; format: ADME, organism-based; settings: in vivo, 2 h
Summary of the method: (§2)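 Intracranial 9L gliosarcoma in male Fischer 344 rats (125–175 g). The 123I-labelled (S) or 131I-labelled (R) tracer was given iv in saline. Tumor and normal brain %ID/g were measured at 30, 60 or 120 min, and the ratio was taken from these. Groups were 5 per time for S, and 5/4/4 for R.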

Blood [18] = assay: Biodistribution in 9L cells bearing Fischer 344 rat blood at 15 to 30 uCi, iv after 120 mins; format: ADME, organism-based; settings: in vivo, 2 h; summary of the method: as §1
Liver [19] = assay: Biodistribution in 9L cells bearing Fischer 344 rat liver at 15 to 30 uCi, iv after 60 mins; format: ADME, organism-based; settings: in vivo, 1 h; summary of the method: as §1
Pancreas [20] = assay: Biodistribution in 9L cells bearing Fischer 344 rat pancreas at 15 to 30 uCi, iv after 30 mins; format: ADME, organism-based; settings: in vivo, 0.5 h; summary of the method: as §1
Liver [21] = assay: Biodistribution in 9L cells bearing Fischer 344 rat liver at 15 to 30 uCi, iv after 120 mins; format: ADME, organism-based; settings: in vivo, 2 h; summary of the method: as §1
Lung [22] = assay: Biodistribution in 9L cells bearing Fischer 344 rat lung at 15 to 30 uCi, iv after 30 mins; format: ADME, organism-based; settings: in vivo, 0.5 h; summary of the method: as §1
Bone [23] = assay: Biodistribution in 9L cells bearing Fischer 344 rat bone at 15 to 30 uCi, iv after 60 mins; format: ADME, organism-based, Bone element; settings: in vivo, 1 h; summary of the method: as §1
Rattus norvegicus [24] = assay: Biodistribution in 9L cells bearing Fischer 344 rat tumor at 15 to 30 uCi, iv after 120 mins; format: ADME, organism-based, Neoplasm; settings: in vivo, 2 h; summary of the method: as §1
Kidney [25] = assay: Biodistribution in 9L cells bearing Fischer 344 rat kidney at 15 to 30 uCi, iv after 60 mins; format: ADME, organism-based; settings: in vivo, 1 h; summary of the method: as §1
Heart [26] = assay: Biodistribution in 9L cells bearing Fischer 344 rat heart at 15 to 30 uCi, iv after 120 mins; format: ADME, organism-based; settings: in vivo, 2 h; summary of the method: as §1
Bone [27] = assay: Biodistribution in 9L cells bearing Fischer 344 rat bone at 15 to 30 uCi, iv after 120 mins; format: ADME, organism-based, Bone element; settings: in vivo, 2 h; summary of the method: as §1
Heart [28] = assay: Biodistribution in 9L cells bearing Fischer 344 rat heart at 15 to 30 uCi, iv after 60 mins; format: ADME, organism-based; settings: in vivo, 1 h; summary of the method: as §1
Kidney [29] = assay: Biodistribution in 9L cells bearing Fischer 344 rat kidney at 15 to 30 uCi, iv after 120 mins; format: ADME, organism-based; settings: in vivo, 2 h; summary of the method: as §1
Nucleic Acid [30] = assay: Ratio of drug level in tumor to brain in 9L cells bearing Fischer 344 rat at 15 to 30 uCi, iv after 30 mins; format: ADME, organism-based; settings: in vivo, 0.5 h; summary of the method: as §2
9L [31] = assay: Drug uptake per 10^6 cells in rat 9L cells after 30 mins assessed as uptake inhibition in presence of N-methyl-alpha-aminoisobutyric acid relative to control; format: ADME, cell-based; parameters: scale not given: the % may be the effect or the level left; settings: 0.5 h
Summary of the method: (§3)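 Cultured rat 9L gliosarcoma cells incubated 30 min with 131I-labelled tracer, with or without A-type inhibitor N-MeAIB or L-type inhibitor BCH. Uptake expressed as percent of initial dose per 1 × 10^6 cells, normalized for dose and cell number. Inhibition compared to control by one-way ANOVA; SD shown.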

9L [32] = assay: Drug uptake per 10^6 cells in rat 9L cells after 30 mins; format: ADME, cell-based; settings: 0.5 h; summary of the method: as §3
Blood [33] = assay: Biodistribution in 9L cells bearing Fischer 344 rat blood at 15 to 30 uCi, iv after 30 mins; format: ADME, organism-based; settings: in vivo, 0.5 h; summary of the method: as §1
Thyroid gland [34] = assay: Biodistribution in 9L cells bearing Fischer 344 rat thyroid at 15 to 30 uCi, iv after 120 mins; format: ADME, organism-based; settings: in vivo, 2 h; summary of the method: as §1
Brain [35] = assay: Biodistribution in 9L cells bearing Fischer 344 rat brain at 15 to 30 uCi, iv after 120 mins; format: ADME, organism-based; settings: in vivo, 2 h; summary of the method: as §1
Thyroid gland [36] = assay: Biodistribution in 9L cells bearing Fischer 344 rat thyroid at 15 to 30 uCi, iv after 60 mins; format: ADME, organism-based; settings: in vivo, 1 h; summary of the method: as §1
Lung [37] = assay: Biodistribution in 9L cells bearing Fischer 344 rat lung at 15 to 30 uCi, iv after 120 mins; format: ADME, organism-based; settings: in vivo, 2 h; summary of the method: as §1
Muscle tissue [38] = assay: Biodistribution in 9L cells bearing Fischer 344 rat muscle at 15 to 30 uCi, iv after 30 mins; format: ADME, organism-based; settings: in vivo, 0.5 h; summary of the method: as §1
Testes [39] = assay: Biodistribution in 9L cells bearing Fischer 344 rat testes at 15 to 30 uCi, iv after 120 mins; format: ADME, organism-based, Testis; settings: in vivo, 2 h; summary of the method: as §1
Thyroid gland [40] = assay: Biodistribution in 9L cells bearing Fischer 344 rat thyroid at 15 to 30 uCi, iv after 30 mins; format: ADME, organism-based; settings: in vivo, 0.5 h; summary of the method: as §1
Testes [41] = assay: Biodistribution in 9L cells bearing Fischer 344 rat testes at 15 to 30 uCi, iv after 30 mins; format: ADME, organism-based, Testis; settings: in vivo, 0.5 h; summary of the method: as §1
Blood [42] = assay: Biodistribution in 9L cells bearing Fischer 344 rat blood at 15 to 30 uCi, iv after 60 mins; format: ADME, organism-based; settings: in vivo, 1 h; summary of the method: as §1
Rattus norvegicus [43] = assay: Biodistribution in 9L cells bearing Fischer 344 rat tumor at 15 to 30 uCi, iv after 60 mins; format: ADME, organism-based, Neoplasm; settings: in vivo, 1 h; summary of the method: as §1
Nucleic Acid [44] = assay: Ratio of drug level in tumor to brain in 9L cells bearing Fischer 344 rat at 15 to 30 uCi, iv after 60 mins; format: ADME, organism-based; settings: in vivo, 1 h; summary of the method: as §2

C[C@](N)(/C=C/[123I])C(=O)O
Drug uptake (Bone [1]): 0.51 % ID/g
Drug uptake (Brain [2]): 0.091 % ID/g
Drug uptake (Kidney [3]): 24 % ID/g
Drug uptake (Brain [4]): 0.058 % ID/g
Drug uptake (Heart [5]): 1.31 % ID/g
Drug uptake (Muscle tissue [6]): 1.26 % ID/g
Drug uptake (Testes [7]): 0.58 % ID/g
Drug uptake (Pancreas [8]): 10.7 % ID/g
Drug uptake (Liver [9]): 1.62 % ID/g
Drug uptake (Spleen [10]): 1.08 % ID/g
Drug uptake (Lung [11]): 1.41 % ID/g
Drug uptake (Pancreas [12]): 7.7 % ID/g
Drug uptake (Rattus norvegicus [13]): 4.7 % ID/g
Drug uptake (Spleen [14]): 1.73 % ID/g
Drug uptake (Spleen [15]): 1.54 % ID/g
Drug uptake (Muscle tissue [16]): 1.7 % ID/g
Ratio (Nucleic Acid [17]): 71
Drug uptake (Blood [18]): 1.03 % ID/g
Drug uptake (Liver [19]): 1.62 % ID/g
Drug uptake (Pancreas [20]): 11.9 % ID/g
Drug uptake (Liver [21]): 1.27 % ID/g
Drug uptake (Lung [22]): 1.24 % ID/g
Drug uptake (Bone [23]): 0.74 % ID/g
Drug uptake (Rattus norvegicus [24]): 6.84 % ID/g
Drug uptake (Kidney [25]): 22.9 % ID/g
Drug uptake (Heart [26]): 1.2 % ID/g
Drug uptake (Bone [27]): 0.64 % ID/g
Drug uptake (Heart [28]): 1.4 % ID/g
Drug uptake (Kidney [29]): 18.4 % ID/g
Ratio (Nucleic Acid [30]): 81
Activity (9L [31]): 85%
Drug uptake (9L [32]): 0.35 %ID
Drug uptake (Blood [33]): 1.33 % ID/g
Drug uptake (Thyroid gland [34]): 0.18 %ID/organ
Drug uptake (Brain [35]): 0.096 % ID/g
Drug uptake (Thyroid gland [36]): 0.24 %ID/organ
Drug uptake (Lung [37]): 0.98 % ID/g
Drug uptake (Muscle tissue [38]): 1.35 % ID/g
Drug uptake (Testes [39]): 0.64 % ID/g
Drug uptake (Thyroid gland [40]): 0.16 %ID/organ
Drug uptake (Testes [41]): 0.49 % ID/g
Drug uptake (Blood [42]): 1.22 % ID/g
Drug uptake (Rattus norvegicus [43]): 6.81 % ID/g
Ratio (Nucleic Acid [44]): 75

From ChEMBL document CHEMBL1138353, “Facile stereospecific synthesis and biological evaluation of (S)- and (R)-2-amino-2-methyl-4-[123I]iodo-3-(E)-butenoic acid for brain tumor imaging with single photon emission computerized tomography” (J Med Chem, 2007)
